Compound activity: PubChem BioAssay, several laboratories
HCT116 bCat-KO – primary screen for growth suppressors in beta-catenin knockout HCT116 cells (colon tumor, human); HCT116 beta-catenin knockout viability, CellTiter-Glo, 60 h; active compounds read low; AID 818, 2007; 140,000 compounds, 1.5% hits; viability, % at 10 µM;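 active = viability at or under a set limit, the compound median less 4 SD, cut at about 6% in these data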;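 note: 0% = Hyamine 1622 control at 20 µM and 100% = untreated cell control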
HCT116 PTEN-null – growth suppression of PTEN-null HCT116, primary screen, cell-based, CellTiter-Glo | AID 827, 2007 | viability, % at 10 µM | 140,000 compounds, 1.2% hits | HCT116 PTEN-null viability, 60 h; active compounds read low;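 active = viability at or below a set limit, 4 SD under the median of all tested compounds, cut at about 3.7% in these data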;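 note: PTEN knockout HCT116 line with beta catenin targeted HCT116 as companion control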
Autophagy mod – autophagy modulators in MEF cells, primary screen, imaging, high-content, MEF GFP-LC3; AID 463193, 2010; calls only at 10 µM (by protocol); MEF GFP-LC3 puncta imaging; test concentration mostly 10 µM; 190,000 compounds, 0.98% hits;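 active = percentage of spot-positive cells more than 3 SD above its plate mean, without a fluorescence outlier flag or 80% toxicity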;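 note: spot-positive cell cutoff set from DMSO-treated cells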
Dynein transport – inhibitors of GR-EGFP nuclear translocation, primary screen, dynein cargo transport inhibitor project, imaging, high-content, 3617.4 mouse cells; 220,000 compounds, 0.47% hits; test concentration mostly 20 µM; stimulated with dexamethasone, 1 µM; active compounds read low; z-score, hits read low;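 active = plate z-score of nuclear minus cytoplasmic receptor signal below a set negative limit, without overly bright fluorescence or cell loss, cut at about -3.5 in these data, passing the limit was not always enough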;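 note: z-score of nuclear minus cytoplasmic ring GR-EGFP intensity difference per well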
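Schedule: 48 h induction, then 1 h compound, then 30 min agonist, 37 °C. Buffer or medium: tetracycline-free induction medium containing charcoal-stripped FBS. Reagent: 1.0 µM final dexamethasone stimulus. Evaluation: nuclear versus cytoplasmic GR-EGFP signal, averaged per well. Signal: high-content fluorescence imaging after fixation.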
L major viab – Leishmania major promastigote growth inhibition, primary screen; Leishmania major promastigotes, resazurin fluorescence viability; inhibition, % at 10 µM; 200,000 compounds, 9% hits; AID 1063, 2008; in the data active = inhibition above about 50%;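 note: promastigotes grown with compound for 44 hours at 28 °C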
Active calls of the source: *; i = inactive; . = no result given; + = active, no number. This is a sample that favours compounds with a hit; in the whole collection about 9.2% have one here.

SMILES	HCT116 bCat-KO	HCT116 PTEN-null	Autophagy mod	Dynein transport	L major viab
CCOC(=O)N1CCC(N2CCN(S(=O)(=O)c3ccc(C)cc3)CC2)CC1	91	100	i	-0.2	85*
COC(=O)Cc1ccc(NC(=S)NNC(=O)C2CC2)cc1	.	.	.	0.019	.
CN1CCN(C2=Cc3ccc(Cl)cc3Sc3ccc(F)cc32)CC1	10	6	i	0.43	95*
Cc1oc2c(c1C(=O)NCc1cccnc1)C(=O)c1ccccc1C2=O	.	.	i	-0.38	100*
CCOc1ccccc1CN(CCc1ccc2c(c1)OCO2)Cc1ccccn1	55	57	i	-1.4	82*
Cc1nc(NC(=O)c2ccccc2)sc1-c1csc(NCCc2ccccc2)n1	37	35	i	0.63	100*
COc1ccc(CCNC(=O)COc2nncc3ccccc23)cc1	.	.	i	-0.43	-11
CNC(=S)N(CCc1c(C)[nH]c2ccccc12)Cc1cc(OC)c(OC)c(OC)c1	91	80	i	-0.37	18
COC(=O)c1ccc(/C=N/Nc2nc(N3CCCCC3)nc(N3CCCCC3)n2)cc1	.	.	i	1.9	78*
Cc1cc2ncn(C(=O)N3CCC(C)CC3)c2cc1C	0.6*	0.7*	i	-0.46	1
N#Cc1ccc(OCC(=O)N/N=C2/CC(c3ccccc3)Oc3ccccc32)cc1 (stereo not drawn)	55	61	i	0.89	53*
N#CCCn1nc(-c2ccc(Br)cc2)cc1Nc1ccccc1NC(=O)C(F)(F)F	59	55	i	-1.3	69*
Cc1cccc(S(=O)(=O)c2c(N)n(/N=C/c3ccco3)c3nc4ccccc4nc23)c1	82	70	i	0.11	53*
O=C(NC1CCCCC1)C(c1cccnc1)N(C(=O)c1ccc(Cl)nc1)C1CCCCC1 (stereo not drawn)	.	.	i	-0.32	56*
COc1ccc(N(CC(=O)Nc2cc(OC)ccc2OC)S(=O)(=O)c2c(C)nn(C)c2C)cc1	62	61	i	-0.55	100*
NC(=O)NNc1cccc(Cl)n1	.	.	i	1.2	-3
O=C(NNC(=S)NCC1CCCO1)c1cccc(S(=O)(=O)N2CCOCC2)c1 (stereo not drawn)	.	.	i	-0.8	1
COc1ccc(CCNC(=O)Cn2c(=O)n(-c3ccc(C)c(F)c3)c(=O)c3sccc32)cc1OC	.	.	i	2	0
Nc1cccnc1Sc1cccc(Cl)c1	103	95	i	0.6	4
N=c1c(C(=O)NCc2ccc(F)cc2)cc2c(=O)n3ccccc3nc2n1CCCN1CCOCC1	53	56	i	1.9	60*
CCOC(=O)C1CCN(S(=O)(=O)c2ccc(Cl)cc2OC)CC1	101	97	i	-0.28	-1
Cc1cc(C(=O)CSc2n[nH]c(N)n2)c(C)n1-c1ccc(F)cc1	44	60	i	1.5	17
COc1ccc(NC(=O)c2ccc(NC(=O)COC(=O)CC(NC(=O)c3ccccc3Cl)c3ccccc3)cc2)cc1 (stereo not drawn)	85	85	i	-0.65	1
CCCCC(=O)N(Cc1ccc2c(c1)OCO2)Cc1nc2ccccc2c(=O)[nH]1	.	.	i	-0.21	-1
COc1cccc(OCCOCCNCCO)c1	80	87	i	-0.082	9
SMILES	HCT116 bCat-KO	HCT116 PTEN-null	Autophagy mod	Dynein transport	L major viab
COCC(=O)Nc1ccc2c(c1)OCO2	.	.	i	1.4	1
CCCCOC(=O)/C=C\C(=O)NC(N)=O	.	.	.	-2.3	.
COc1ccc(/C=N/n2c(N)c(S(=O)(=O)c3cccs3)c3nc4ccccc4nc32)cc1OC	98	89	i	-0.19	62*
COc1ccc(Nc2nnc(SCC(=O)N3CC(=O)Nc4ccccc43)s2)cc1	.	.	i	1.4	35
COc1ccc(S(=O)(=O)N(CC(=O)O)c2ccc(C)cc2)cc1	84	89	i	-0.39	-6
COc1ccccc1N(C)S(=O)(=O)c1ccc(C(=O)OCC(=O)NCCC2=CCCCC2)cc1	89	89	i	-0.13	34
CCCCn1c(=O)c(CCC(=O)OCC(=O)Nc2ccc(F)c(Cl)c2)nc2ccccc21	98	99	i	-0.63	-1
COc1ccc(C2C(C(=O)c3ccccc3)=C(C)Nc3nc4ccccc4n32)c(OC)c1 (stereo not drawn)	63	53	i	-0.42	87*
COC(=O)C1=C(COc2ccc(C=O)cc2OC)NC(=O)NC1c1cc(C)ccc1C (stereo not drawn)	90	84	i	-0.6	9
Oc1c(Cl)cc(Cl)cc1/C=N/Nc1ncc(Br)cn1	.	.	i	0.76	96*
N#Cc1c(Nc2cccc(F)c2)sc2c(O)cc(=O)[nH]c12	.	.	i	-0.49	2
C=C(C)CN(CC)c1nc(N)c2c(N)nc3c(c2c1C#N)CC(=O)N3C12CC3CC(CC(C3)C1)C2	27	33	i	-0.72	90*
O=C(/C=C/c1ccccc1Cl)c1ccccc(=O)c1O	1.3*	2.1*	i	2.8	100*
Cc1cc(C)cc(NC(=O)c2nnn(Cc3cc(C)ccc3C)c2N)c1	71	64	.	-0.058	-1
Brc1ccc(OCCCN2CCOCC2)cc1	100	92	i	-0.031	95*
O=[N+]([O-])c1cc([N+](=O)[O-])c(N2CCCCCC2)cc1NCCO	95	87	i	2.8	19
CC1N(C)c2cc(NC(=O)c3cccs3)c(P(=O)(Nc3ccc([N+](=O)[O-])cc3)N3CCOCC3)cc2C1(C)C (stereo not drawn)	.	.	i	-0.11	59*
Cc1cc(C)n2ncc(C(=O)NCc3ccccc3)c2n1	102	103	i	0.22	55*
CCOC(=O)CSc1nc2c(sc3ccccc32)c(=O)n1CCCN1CCOCC1	79	68	i	-0.42	100*
C1=CCC(CN2CCN(C3CCCCCC3)CC2)CC1 (stereo not drawn)	.	.	i	0.24	90*
CC(OC(=O)CCN1C(=O)c2cccc([N+](=O)[O-])c2C1=O)C(=O)Nc1cc(Cl)cc(Cl)c1 (stereo not drawn)	98	92	i	-0.9	54*
COc1ccc(/C=C(\C#N)C(=O)OCC(=O)Nc2ccc(-c3nc4ccc(C)cc4s3)cc2)cc1	.	.	i	-0.09	-2
O=C(NC(Cc1c[nH]c2ccccc12)C(=O)Nc1ccc(OC(F)(F)F)cc1)c1cccs1 (stereo not drawn)	50	41	i	0.13	16
Cc1ccc(-c2nn(-c3cc(N4CCNCC4)ccc3[N+](=O)[O-])c(=O)c3ccccc23)cc1	.	.	i	-1.4	101*
Cc1nc(NC(=O)c2ccccc2)sc1-c1csc(N)n1	34	44	i	1.1	15
